Active and inactive are the calls of the source. The calls are words filed in the database; no cut-off is given here.
What was measured:
CD4+ve Th [1] = assay: (§1) Induction of mouse ovalbumin specific CD4+ T cell activation assessed as increase in IL-17A expression at 1 uM preincubated for 18 hrs with mouse BDMC cells in presence of ovalbumin followed by washout and further coincubated with CD4+ T cells and measured after 72 hrs; type: functional, cell-based
Procedure, shortened: (§2)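 Supernatants taken after the 72 h coculture of washed BMDCs (18 h pretreatment with 1 μM compound, LPS 1 μg/mL or vehicle, plus OVA 50 μg/mL) with OT-II CD4+ or OT-I CD8+ T cells. Cytokines measured by mouse Th1/Th2/Th17 cytometric bead array. Duplicates of two independent experiments, mean ± SEM.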

RAW-Blue = assay: Activation of NF-kappaB transcriptional activity in mouse RAW-Blue cells expressing NOD2 and TLR7 at 1 uM incubated for 18 hrs by quanti-blue/SEAP-based spectrophotometry analysis; type: cell-based; settings: filed as activator
Procedure, shortened: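 RAW-Blue cells pretreated 1 h with NOD2 antagonist SG84 (5 μM), TLR7 antagonist M5049 (1 μM), both, or neither, then given compound or 0.1% DMSO vehicle; 18 h at 37 °C, 5% CO2 in growth medium without Normocin/Zeocin. Supernatant mixed with QUANTI-Blue for 2 h at 37 °C, SEAP read at 630 nm. Activity relative to vehicle; three independent experiments, mean ± SEM.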

[2] = Cytotoxicity against HEK-Blue hNOD2 cells assessed as reduction in metabolic activity at 10 uM incubated for 18 hrs by MTS assay; type: toxicity, cell-based; settings: human, hek-blue hnod2, 18 h
Procedure, shortened: (§3)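 Cells (HEK-Blue NOD2, RAW-Blue or freshly isolated human PBMCs) seeded in duplicate and exposed to 10 μM compound or 0.1% DMSO vehicle for 18 h at 37 °C, 5% CO2. Metabolic activity then measured by CellTiter 96 AQueous One (MTS) assay.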

CD8-positive T cell [3] = assay: (§4) Induction of mouse ovalbumin specific CD8-positive T cell activation assessed as increase in IL-17A expression at 1 uM preincubated for 18 hrs with mouse BDMC cells in presence of ovalbumin followed by washout and further coincubated with CD4+ T cells and measured after 72 hrs; type: functional, cell-based; procedure, shortened: as §2
MEC1 = assay: Cytotoxicity against human MEC1 cells cocultured with human PBMC cells assessed as inhibition of cell proliferation at 1 uM incubated with PBMC cells for 18 hrs followed by co-incubation with MEC-1 cells for 4 hrs by SYTOX blue staining based flow cytometric analysis; type: functional
Procedure, shortened: (§5)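 Human PBMCs (Ficoll-isolated, healthy donors) pretreated 18 h in duplicate with compound (1 nM–1 μM) or 0.1% DMSO. CFSE-labelled K562 or MEC1 target cells then added, effector:target 40:1, 4 h at 37 °C. Sytox blue staining, flow cytometry; CFSE+Sytox+ cells counted as dead. Expressed relative to vehicle; three independent experiments, mean ± SEM.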

[4] = as §1, with “increase in CD25 expression at” for “increase in IL-17A expression at”, “72 hrs by flow cytometry analysis (reference value: 10.9%)” for “72 hrs”; type: functional, CD4+ve Th
Procedure, shortened: (§6)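 C57BL/6 BMDCs (GM-CSF 7 days, >90% CD11c+) pulsed 18 h with 1 μM compound, LPS 1 μg/mL or 0.1% DMSO plus OVA 50 μg/mL, washed. 1 × 10^4 BMDCs cocultured 72 h with 5 × 10^4 CFSE-labelled OT-II CD4+ or OT-I CD8+ T cells. Flow: live Thy1.2+ CD4+ or CD8+ cells scored as CD25+ CFSElow. Duplicates of two experiments.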

CD8-positive T cell [5] = assay: Induction of mouse ovalbumin specific CD8-positive T cell activation assessed as increase in TNF expression at 1 uM preincubated for 18 hrs with mouse BDMC cells in presence of ovalbumin followed by washout and further coincubated with CD4+ T cells and measured after 72 hrs; type: functional, cell-based; procedure, shortened: as §2
CD8-positive T cell [6] = assay: Induction of mouse ovalbumin specific CD8-positive T cell activation assessed as increase in IFN-gamma expression at 1 uM preincubated for 18 hrs with mouse BDMC cells in presence of ovalbumin followed by washout and further coincubated […] and measured after 72 hrs; type: functional, cell-based; procedure, shortened: as §2
CD4+ve Th [7] = assay: Induction of mouse ovalbumin specific CD4+ T cell activation assessed as increase in IL-6 expression at 1 uM preincubated for 18 hrs with mouse BDMC cells in presence of ovalbumin followed by washout and further coincubated with CD4+ T cells and measured after 72 hrs; type: functional, cell-based; procedure, shortened: as §2
[8] = Induction of activation of human CD56+ CD3- NK cells co-cultured with human PBMC cells assessed as increase in IFN-gamma expression at 1 uM incubated for 24 hrs by flow cytometry analysis (reference value: 0.04%); type: functional, Natural killer cell
K562 = assay: Cytotoxicity against human K562 cells cocultured with human PBMC cells assessed as inhibition of cell proliferation at 1 uM incubated with PBMC cells for 18 hrs followed by co-incubation with K562 cells for 4 hrs by SYTOX blue staining based flow cytometric analysis; type: functional; procedure, shortened: as §5
[9] = as §4, with “increase in CD25 expression at” for “increase in IL-17A expression at”, “72 hrs by flow cytometry analysis (reference value: 12.6%)” for “72 hrs”; type: functional; procedure, shortened: as §6
CD4+ve Th [10] = assay: Induction of mouse ovalbumin specific CD4+ T cell activation assessed as increase in IFN-gamma expression at 1 uM preincubated for 18 hrs with mouse BDMC cells in presence of ovalbumin followed by washout and further coincubated with CD4+ T cells and measured after 72 hrs; type: functional, cell-based; procedure, shortened: as §2
[11] = Cytotoxicity against mouse RAW-Blue cells assessed as reduction in metabolic activity at 10 uM incubated for 18 hrs by MTS assay; type: toxicity, cell-based; procedure, shortened: as §3
CD8-positive T cell [12] = assay: Induction of mouse ovalbumin specific CD8-positive T cell activation assessed as increase in IL-6 expression at 1 uM preincubated for 18 hrs with mouse BDMC cells in presence of ovalbumin followed by washout and further coincubated with CD4+ T cells and measured after 72 hrs; type: functional, cell-based; procedure, shortened: as §2
[13] = Induction of activation of human CD56+ CD3- NK cells co-cultured with human PBMC cells assessed as increase in CD69 expression at 1 uM incubated for 24 hrs by flow cytometry analysis (reference value: 2.7%); type: functional, Natural killer cell
[14] = Cytotoxicity against human PBMC cells assessed as reduction in metabolic activity at 10 uM incubated for 18 hrs by MTS assay; type: toxicity, cell-based; procedure, shortened: as §3
CD4+ve Th [15] = assay: Induction of mouse ovalbumin specific CD4+ T cell activation assessed as increase in TNF expression at 1 uM preincubated for 18 hrs with mouse BDMC cells in presence of ovalbumin followed by washout and further coincubated with CD4+ T cells and measured after 72 hrs; type: functional, cell-based; procedure, shortened: as §2
[16] = Induction of activation of human CD56+ CD3- NK cells co-cultured with human PBMC cells assessed as increase in CD107a expression at 1 uM incubated for 24 hrs by flow cytometry analysis (reference value: 1.5%); type: functional, Natural killer cell
PBMC = assay: Immunostimulatory activity in human PBMC cells assessed as increase in IL-8 production at 1 uM incubated for 18 hrs by flow cytometry analysis; type: functional, cell-based
Procedure, shortened: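 PBMCs at 1 × 10^6 cells/mL treated with compound (1 μM), LPS (1 μg/mL) or 0.1% DMSO vehicle; cell-free supernatants collected after 18 h at 37 °C, 5% CO2. Cytokines quantified by human inflammatory cytokine bead array on flow cytometry with recombinant standard curves. Four independent experiments, mean ± SEM.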

| Structure (SMILES) | Activity (CD4+ve Th [1]) | Activity (RAW-Blue) | Activity [2] | Activity (CD8-positive T cell [3]) | Activity (MEC1) | Activity [4] [%] | Activity (CD8-positive T cell [5]) | Activity (CD8-positive T cell [6]) | Activity (CD4+ve Th [7]) | Activity [8] [%] | Activity (K562) | Activity [9] [%] | Activity (CD4+ve Th [10]) | Activity [11] | Activity (CD8-positive T cell [12]) | Activity [13] [%] | Activity [14] | Activity (CD4+ve Th [15]) | Activity [16] [%] | Activity (PBMC) |
| --- | --- | --- | --- | --- | --- | --- | --- | --- | --- | --- | --- | --- | --- | --- | --- | --- | --- | --- | --- | --- |
| CCCCOc1nc(N)c2nc(O)n(Cc3ccc(C(=O)NCCCCCC(=O)Oc4ccc(/C=C/C(=O)NCC(=O)N[C@H](C(=O)N[C@H](CCC(=O)OCC)C(=O)OCC)C(C)C)cc4OC)cc3)c2n1 | Active | Active | Non-Toxic | Active | Active | 29.5 | Active | Active | Active | 21 | Active | 44.7 | Active | Non-Toxic | Active | 93 | Non-Toxic | Active | 8.6 | – |
| CCOC(=O)CC[C@@H](NC(=O)[C@@H](NC(=O)CNC(=O)/C=C/c1ccc(O)c(OC)c1)C(C)C)C(=O)OCC | – | – | Non-Toxic | – | – | 12.6 | – | – | – | 1.4 | – | 13.1 | – | Non-Toxic | – | 14 | Non-Toxic | – | 1.1 | Active |
